# Results reported in ChEMBL document CHEMBL3612031, “Incorporation of a Michael acceptor enhances the antitumor activity of triterpenoic acids” (Eur J Med Chem, 2015).
# pEC50: −log10 of the molar value. Calls of active or inactive are those of the source. No cut-off for these calls is given here.
# Experiments:
# Assay type in all cases: functional, cell-based
# MCF7 [1] = experiment: Cytotoxicity against human MCF7 cells assessed as cell survival after 96 hrs by SRB assay; details: for pEC50: MCF7, 96 h
# Procedure, shortened: (§1)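 Monolayers kept in RPMI 1640 with 10 % heat-inactivated FBS and penicillin/streptomycin, 37 °C, 5 % CO2. Exponentially growing cells seeded day 0 at densities avoiding confluence. After 24 h, serial dilutions 0-100 µM for 96 h, DMSO or DMF ≤0.5 % final. Fixed with 10 % TCA at 4 °C, stained 0.4 % SRB ~20 min, washed with 1 % acetic acid, dye dissolved in 10 mM Tris base, A570 read. Survival taken relative to untreated controls. EC50 fitted by two-parameter Hill equation, mean of three independent experiments each run in triplicate.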
# [2] = (§2) Cytotoxicity against human 518A2 cells assessed as cell survival after 96 hrs by SRB assay; details: 518A2, 96 h; procedure, shortened: as §1
# HT-29 = experiment: Cytotoxicity against human HT-29 cells assessed as cell survival after 96 hrs by SRB assay; details: for pEC50: HT-29, 96 h; procedure, shortened: as §1
# 8505C = experiment: Cytotoxicity against human 8505C cells assessed as cell survival after 96 hrs by SRB assay; procedure, shortened: as §1
# A549 = experiment: Cytotoxicity against human A549 cells assessed as cell survival after 96 hrs by SRB assay; details: for pEC50: A549, 96 h; procedure, shortened: as §1
# 518A2 = experiment: as §2; procedure, shortened: as §1
# MCF7 [3] = experiment: Cytotoxicity against human MCF7 cells assessed as inhibition of cell proliferation after 3 days by radioactive thymidine incorporation assay; details: MCF7, 72 h
smiles,measurement,setting,value
COC(=O)[C@]12CC[C@@H](C)[C@H](C)[C@H]1C1=CC[C@@H]3[C@@]4(C)CC[C@H](O)C(C)(C)[C@@H]4CC[C@@]3(C)[C@]1(C)CC2 [METHYL URSOLATE],pEC50,MCF7 [1],< 4.52
same,pEC50,[2],< 4.52
same,pEC50,HT-29,< 4.52
CC(=O)[C@@H]1CC[C@]2(C(=O)O)CC[C@]3(C)[C@H](CC[C@@H]4[C@@]5(C)CC[C@H](O)C(C)(C)[C@@H]5CC[C@]43C)[C@@H]12 [PLATANIC ACID],pEC50,8505C,5.80
same,pEC50,A549,5.81
same,pEC50,MCF7 [1],5.81
same,pEC50,[2],5.82
same,pEC50,HT-29,5.77
C=C1C[C@]2(C)[C@H]3C(=O)C=C4[C@@H]5CC(C)(C)CC[C@]5(C(=O)OC)CC[C@@]4(C)[C@]3(C)CC[C@H]2C(C)(C)C1=O,pEC50,8505C,4.81
same,pEC50,A549,4.75
same,pEC50,[2],4.78
COC(=O)[C@]12CCC(C)(C)C[C@H]1C1=CC(=O)[C@@H]3[C@@]4(C)CCC(=O)C(C)(C)[C@@H]4CC[C@@]3(C)[C@]1(C)CC2,pEC50,MCF7 [1],< 4.52
C=C1C[C@]2(C)[C@H]3CC=C4[C@@H]5CC(C)(C)CC[C@]5(C(=O)OC)CC[C@@]4(C)[C@]3(C)CC[C@H]2C(C)(C)C1=O,pEC50,8505C,< 4.52
same,pEC50,A549,< 4.52
same,pEC50,MCF7 [1],< 4.52
same,pEC50,[2],< 4.52
same,pEC50,HT-29,< 4.52
COC(=O)[C@]12CC[C@@H](C)[C@H](C)[C@H]1C1=CC(=O)[C@@H]3[C@@]4(C)CC(Br)(Br)C(=O)C(C)(C)[C@@H]4CC[C@@]3(C)[C@]1(C)CC2,Activity,8505C,Active
same,Activity,A549,Active
same,Activity,MCF7 [1],Active
same,Activity,518A2,Active
same,Activity,HT-29,Active
C=C1C[C@]2(C)[C@H]3C(=O)C=C4[C@@H]5C[C@@](C)(C(=O)OC)CC[C@]5(C)CC[C@@]4(C)[C@]3(C)CC[C@H]2C(C)(C)[C@H]1O,Activity,8505C,inactive
same,Activity,A549,inactive
same,Activity,MCF7 [1],inactive
same,Activity,518A2,inactive
same,Activity,HT-29,inactive
CC1(C)CC[C@]2(C(=O)O)CC[C@]3(C)[C@H](C(=O)C=C4[C@@]5(C)C=C(C#N)C(=O)C(C)(C)[C@@H]5CC[C@]43C)[C@@H]2C1 [BARDOXOLONE],pEC50,MCF7 [3],6.80
COC(=O)[C@]12CCC(C)(C)C[C@H]1C1=CC(=O)[C@@H]3[C@@]4(C)CC(Br)(Br)C(=O)C(C)(C)[C@@H]4CC[C@@]3(C)[C@]1(C)CC2,Activity,8505C,Active
same,Activity,A549,Active
same,Activity,MCF7 [1],Active
same,Activity,518A2,Active
same,Activity,HT-29,Active
COC(=O)[C@]12CC[C@@H](C)[C@H](C)[C@H]1C1=CC(=O)[C@@H]3[C@@]4(C)CCC(=O)C(C)(C)[C@@H]4CC[C@@]3(C)[C@]1(C)CC2,pEC50,8505C,5.36
same,pEC50,A549,5.42
same,pEC50,MCF7 [1],5.37
same,pEC50,[2],5.43
same,pEC50,HT-29,5.43
COC(=O)[C@]12CC[C@@H](C)[C@H](C)[C@H]1C1=CC[C@@H]3[C@@]4(C)CC(Br)(Br)C(=O)C(C)(C)[C@@H]4CC[C@@]3(C)[C@]1(C)CC2,Activity,8505C,Active
same,Activity,A549,Active
same,Activity,MCF7 [1],Active
same,Activity,518A2,Active
same,Activity,HT-29,Active
CC1(C)CC[C@]2(C(=O)O)CC[C@]3(C)C(=CC[C@@H]4[C@@]5(C)CC[C@H](O)C(C)(C)[C@@H]5CC[C@]43C)[C@@H]2C1 [OLEANOLIC_ACID],pEC50,8505C,< 4.52
same,pEC50,A549,< 4.52
same,pEC50,MCF7 [1],< 4.52
same,pEC50,[2],< 4.52
same,pEC50,HT-29,< 4.52
COC(=O)[C@]12CC[C@@H](C)[C@H](C)[C@H]1C1=CC(=O)[C@@H]3[C@@]4(C)CC[C@H](O)C(C)(C)[C@@H]4CC[C@@]3(C)[C@]1(C)CC2,pEC50,MCF7 [1],< 4.52
same,pEC50,[2],< 4.52
same,pEC50,HT-29,< 4.52
COC(=O)[C@]12CCC(C)(C)C[C@H]1C1=CC[C@@H]3[C@@]4(C)CC[C@H](O)C(C)(C)[C@@H]4CC[C@@]3(C)[C@]1(C)CC2 [METHYL OLEANOLATE],pEC50,MCF7 [1],< 4.52
same,pEC50,[2],< 4.52
same,pEC50,HT-29,< 4.52
C=C1C[C@]2(C)[C@H]3CC=C4[C@@H]5[C@@H](C)[C@H](C)CC[C@]5(C(=O)OC)CC[C@@]4(C)[C@]3(C)CC[C@H]2C(C)(C)C1=O,pEC50,8505C,5.21
same,pEC50,A549,5.53
same,pEC50,MCF7 [1],5.35
same,pEC50,[2],5.67
same,pEC50,HT-29,5.87
COC(=O)[C@@]1(C)CC[C@]2(C)CC[C@]3(C)C(=CC(=O)[C@@H]4[C@@]5(C)CCC(=O)C(C)(C)[C@@H]5CC[C@]43C)[C@@H]2C1,pEC50,8505C,4.69
same,pEC50,A549,4.58
same,pEC50,MCF7 [1],4.78
same,pEC50,[2],< 4.52
same,pEC50,HT-29,4.57
C[C@H]1[C@H](C)CC[C@]2(C(=O)O)CC[C@]3(C)C(=CC[C@@H]4[C@@]5(C)CC[C@H](O)C(C)(C)[C@@H]5CC[C@]43C)[C@H]12 [URSOLIC ACID],pEC50,8505C,4.87
same,pEC50,A549,4.81
same,pEC50,MCF7 [1],4.90
same,pEC50,[2],4.83
same,pEC50,HT-29,4.97
COC(=O)[C@]12CC[C@@H](C)[C@H](C)[C@H]1C1=CC[C@@H]3[C@@]4(C)C[C@H](C)C(=O)C(C)(C)[C@@H]4CC[C@@]3(C)[C@]1(C)CC2,Activity,8505C,inactive
same,Activity,A549,inactive
same,Activity,MCF7 [1],inactive
same,Activity,518A2,inactive
same,Activity,HT-29,inactive
COC(=O)[C@]12CCC(C)(C)C[C@H]1C1=CC(=O)[C@@H]3[C@@]4(C)CC[C@H](O)C(C)(C)[C@@H]4CC[C@@]3(C)[C@]1(C)CC2,pEC50,MCF7 [1],4.54
same,pEC50,[2],< 4.52
same,pEC50,HT-29,4.56
COC(=O)[C@@]1(C)CC[C@]2(C)CC[C@]3(C)C(=CC(=O)[C@@H]4[C@@]5(C)CC[C@H](O)C(C)(C)[C@@H]5CC[C@]43C)[C@@H]2C1,pEC50,8505C,< 4.52
same,pEC50,A549,< 4.52
same,pEC50,MCF7 [1],< 4.52
same,pEC50,[2],< 4.52
same,pEC50,HT-29,< 4.52
C=C1C[C@]2(C)[C@H]3C(=O)C=C4[C@@H]5[C@@H](C)[C@H](C)CC[C@]5(C(=O)OC)CC[C@@]4(C)[C@]3(C)CC[C@H]2C(C)(C)C1=O,pEC50,8505C,5.79
same,pEC50,A549,5.80
same,pEC50,MCF7 [1],5.33
same,pEC50,[2],5.82
same,pEC50,HT-29,5.50
CC1(C)[C@@H](O)CC[C@]2(C)[C@H]3C(=O)C=C4[C@@H]5C[C@@](C)(C(=O)O)CC[C@]5(C)CC[C@@]4(C)[C@]3(C)CC[C@@H]12 [ENOXOLONE],pEC50,8505C,4.06
same,pEC50,A549,4.08
same,pEC50,MCF7 [1],4.07
same,pEC50,[2],4.08
same,pEC50,HT-29,4.10
C=C1C[C@]2(C)[C@H]3C(=O)C=C4[C@@H]5C[C@@](C)(C(=O)OC)CC[C@]5(C)CC[C@@]4(C)[C@]3(C)CC[C@H]2C(C)(C)C1=O,pEC50,8505C,< 4.52
same,pEC50,A549,< 4.52
same,pEC50,MCF7 [1],6.13
same,pEC50,[2],< 4.52
same,pEC50,HT-29,< 4.52
